The structures appear in SMILES notation. pIC50: −log10 of the molar value. The source made the active and inactive calls. No cut-off for these calls is given here.

The test system of assay [1] is Jurkat. As to the kind of experiment: Cell cycle arrest in human Jurkat cells assessed as accumulation at G0/G1 phase at 1 uM after 24 hrs by FITC/propidium iodide staining-based FACS flow cytometric analysis (reference value: 55.5%). The class given is functional. In short, it runs like this:
(§1)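 HeLa and Jurkat human cells were cultured for 24 h with compound at two concentrations. The control was an equal volume of the DMSO diluent. Cellular DNA and protein content were then measured by flow cytometry, and the percentage of cells in sub-G1, G0/G1, S and G2/M was read out.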

Assay [2] relates to Jurkat. The assay is described as follows: Cell cycle arrest in human Jurkat cells assessed as accumulation at G0/G1 phase at 10 uM after 24 hrs by FITC/propidium iodide staining-based FACS flow cytometric analysis (reference value: 69.5%). The class given is functional. In short, it runs like this: as §1
(In flow cytometry, cells or beads pass a laser one at a time.)

The test system of the next assay is DU-145. The assay is described as follows: Cytotoxicity against human DU145 cells assessed as growth inhibition by measuring cellular ATP level after 72 hrs by cell-titer glo assay. The class given is functional, cell-based. Particulars: DU-145, 72 h.
Another assay relates to HeLa. The assay is described as follows: Induction of apoptosis in human HeLa cells assessed as PARP cleavage at 1 to 10 uM after 24 hrs by Western blot analysis. The class given is functional, cell-based.
For assay [3], the system named is Jurkat. The assay is described as follows: Cell cycle arrest in human Jurkat cells assessed as accumulation at sub-G1 phase at 10 uM after 24 hrs by FITC/propidium iodide staining-based FACS flow cytometric analysis (reference value: 2%). The class given is functional. A digest of the protocol: as §1
Assay [4] has as its system Jurkat. The assay is described as follows: Cell cycle arrest in human Jurkat cells assessed as accumulation at G2/M phase at 1 uM after 24 hrs by FITC/propidium iodide staining-based FACS flow cytometric analysis (reference value: 14.4%). The class given is functional. A digest of the protocol:
as §1

The test system of a further assay is MCF7. As to the kind of experiment: Cytotoxicity against human MCF7 cells assessed as growth inhibition by measuring cellular ATP level after 72 hrs by cell-titer glo assay. Particulars: MCF7, 72 h. The class given is functional, cell-based.
Assay [5] deals with Jurkat. The assay is described as follows: Cell cycle arrest in human Jurkat cells assessed as accumulation at sub-G1 phase at 1 uM after 24 hrs by FITC/propidium iodide staining-based FACS flow cytometric analysis (reference value: 6.8%). The class given is functional. A digest of the protocol: as §1
The next assay relates to HCT-116. As to the kind of experiment: Cytotoxicity against human HCT116 cells assessed as growth inhibition by measuring cellular ATP level after 72 hrs by cell-titer glo assay. The class given is functional, cell-based. Particulars: HCT-116, 72 h.
For assay [6], the system named is Jurkat. As to the kind of experiment: Cell cycle arrest in human Jurkat cells assessed as accumulation at G2/M phase at 10 uM after 24 hrs by FITC/propidium iodide staining-based FACS flow cytometric analysis (reference value: 13.2%). The class given is functional. In short, it runs like this: as §1
Assay [7] deals with Jurkat. As to the kind of experiment: Cell cycle arrest in human Jurkat cells assessed as accumulation at S phase at 10 uM after 24 hrs by FITC/propidium iodide staining-based FACS flow cytometric analysis (reference value: 15.3%). The class given is functional. A digest of the protocol: as §1
The next assay has as its system A549. As to the kind of experiment: Cytotoxicity against human A549 cells assessed as growth inhibition by measuring cellular ATP level after 72 hrs by cell-titer glo assay. The class given is functional, cell-based. Particulars: A549, 72 h.
Assay [8] has as its system Jurkat. As to the kind of experiment: Induction of apoptosis in human Jurkat cells assessed as PARP cleavage at 1 to 10 uM after 24 hrs by Western blot analysis. The class given is functional, cell-based. On the technique in general: A western blot detects proteins with antibodies after separation by electrophoresis.
For assay [9], the system named is Jurkat. As to the kind of experiment: Cell cycle arrest in human Jurkat cells assessed as accumulation at S phase at 1 uM after 24 hrs by FITC/propidium iodide staining-based FACS flow cytometric analysis (reference value: 22.3%). The class given is functional. A digest of the protocol:
as §1

The pIC50 is the IC50 on a negative log10 scale, so that one unit is a factor of ten. Consider `Nc1ccccc1NC(=O)c1ccc(CNc2nccc(-c3cccnc3)n2)cc1` [MOCETINOSTAT], for which the Activity with Jurkat [1] was 39.8%; with Jurkat [2], 26.2%; with Jurkat [3], 17.4%; in the assay on Jurkat [4], 10.2%; in the assay with Jurkat [5], 41.3%; in the assay with Jurkat [6] it was 24%. In addition, the figures for the Activity in the assay with Jurkat [7] and with Jurkat [9] were 32.4% and 8.7%, respectively. Also, the pIC50 in the assay with DU-145 was 5.69; in the assay with MCF7, 5.90; in the assay with HCT-116, 6.15; with A549, 5.76. Also, in the assay on HeLa, the result was inactive. In the assay with Jurkat [8], the outcome was Active.

For the origin of these results see ChEMBL document CHEMBL2407081, “Discovery of potent, isoform-selective inhibitors of histone deacetylase containing chiral heterocyclic capping groups and a N-(2-aminophenyl)benzamide binding unit” (J Med Chem, 2013).
